{"source": "ChEMBL document CHEMBL4689842", "about": "“EUbOPEN Chemogenomics Library wave 1” (2021)", "system": "U2OS", "assay": "Multiplex assay against U2OS", "assay_type": "toxicity, cell-based", "conditions": "human", "in_short": "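Phenotypes for tubulin, mitochondrial mass and membrane permeability are expressed as per cents of healthy-nucleus cells. Cells were stained live at seeding with Hoechst33342, BioTracker Green Microtubule Cytoskeleton Dye, MitoTracker Red and Annexin V Alexa Fluor 680, then imaged after compound addition on a CQ1 microscope at 37°C and 5% CO2. Machine-learning gating in CellPathfinder separated Hoechst high-intensity objects from normal cells, divided normal cells by nuclear state (healthy, pyknosed, fragmented) and divided pyknosed cells into mitotic or apoptotic.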", "key": {"[1]": {"conditions": "12 h, 1 µM, compound concentration 1 uM, replicate 1"}, "[2]": {"conditions": "12 h, 1 µM, compound concentration 1 uM, replicate 2"}, "[3]": {"conditions": "12 h, 10 µM, compound concentration 10 uM, replicate 1"}, "[4]": {"conditions": "12 h, 10 µM, compound concentration 10 uM, replicate 2"}, "[5]": {"conditions": "24 h, 1 µM, compound concentration 1 uM, replicate 1"}, "[6]": {"conditions": "24 h, 1 µM, compound concentration 1 uM, replicate 2"}, "[7]": {"conditions": "24 h, 10 µM, compound concentration 10 uM, replicate 1"}, "[8]": {"conditions": "24 h, 10 µM, compound concentration 10 uM, replicate 2"}, "[9]": {"conditions": "48 h, 1 µM, compound concentration 1 uM, replicate 1"}, "[10]": {"conditions": "48 h, 1 µM, compound concentration 1 uM, replicate 2"}, "[11]": {"conditions": "48 h, 10 µM, compound concentration 10 uM, replicate 1"}, "[12]": {"conditions": "48 h, 10 µM, compound concentration 10 uM, replicate 2"}}, "note": "Several values for one entry are separate records, joined by “and”; a condition that tells them apart may be missing. Equal entries are not always repeated.", "data": [{"smiles": "CNC(=O)c1ccc(Nc2ncc(C(F)(F)F)c(NCc3nccnc3N(C)S(C)(=O)=O)n2)cc1", "note": "[DEFACTINIB]", "values": [{"measurement": "Population Apoptotic (%)", "setting": "[1]", "value": "22% and 66%"}, {"measurement": "Population Healthy Nuclei (%)", "setting": "[1]", "value": "90% and 65%"}, {"measurement": "Population Hoechst High Intensity Objects (%)", "setting": "[1]", "value": "4% and 6%"}, {"measurement": "Population Membrane Permeable-Phenotype (%)", "setting": "[1]", "value": "13% and 37%"}, {"measurement": "Population Mitochondria Different-Phenotype (%)", "setting": "[1]", "value": "27% and 15%"}, {"measurement": "Population Mitotic Cells (%)", "setting": "[1]", "value": "77% and 33%"}, {"measurement": "Population Normal (%)", "setting": "[1]", "value": "95% and 93%"}, {"measurement": "Population Pyknosed Nuclei (%)", "setting": "[1]", "value": "4% and 12%"}, {"measurement": "Population Tubulin-Different-Phenotype (%)", "setting": "[1]", "value": "21% and 36%"}, {"measurement": "Total Cell Count", "setting": "[1]", "value": "194 and 96"}, {"measurement": "Population Apoptotic (%)", "setting": "[2]", "value": "25% and 42%"}, {"measurement": "Population Fragmented Nuclei (%)", "setting": "[2]", "value": "6% and 9%"}, {"measurement": "Population Healthy Nuclei (%)", "setting": "[2]", "value": "89% and 77%"}, {"measurement": "Population Hoechst High Intensity Objects (%)", "setting": "[2]", "value": "13% and 9%"}, {"measurement": "Population Mitochondria Different-Phenotype (%)", "setting": "[2]", "value": "28% and 16%"}, {"measurement": "Population Mitotic Cells (%)", "setting": "[2]", "value": "75% and 57%"}, {"measurement": "Population Normal (%)", "setting": "[2]", "value": "86% and 90%"}, {"measurement": "Population Pyknosed Nuclei (%)", "setting": "[2]", "value": 13, "unit": "%"}, {"measurement": "Population Tubulin-Different-Phenotype (%)", "setting": "[2]", "value": 24, "unit": "%"}, {"measurement": "Total Cell Count", "setting": "[2]", "value": "107 and 86"}, {"measurement": "Population Apoptotic (%)", "setting": "[3]", "value": "64% and 37%"}, {"measurement": "Population Fragmented Nuclei (%)", "setting": "[3]", "value": "14% and 7%"}, {"measurement": "Population Healthy Nuclei (%)", "setting": "[3]", "value": "65% and 83%"}, {"measurement": "Population Hoechst High Intensity Objects (%)", "setting": "[3]", "value": "8% and 3%"}, {"measurement": "Population Mitochondria Different-Phenotype (%)", "setting": "[3]", "value": "13% and 25%"}, {"measurement": "Population Mitotic Cells (%)", "setting": "[3]", "value": "35% and 62%"}, {"measurement": "Population Normal (%)", "setting": "[3]", "value": "91% and 96%"}, {"measurement": "Population Pyknosed Nuclei (%)", "setting": "[3]", "value": "20% and 8%"}, {"measurement": "Population Tubulin-Different-Phenotype (%)", "setting": "[3]", "value": "32% and 24%"}, {"measurement": "Total Cell Count", "setting": "[3]", "value": "148 and 188"}, {"measurement": "Population Apoptotic (%)", "setting": "[4]", "value": "33% and 28%"}, {"measurement": "Population Healthy Nuclei (%)", "setting": "[4]", "value": "44% and 80%"}, {"measurement": "Population Hoechst High Intensity Objects (%)", "setting": "[4]", "value": "30% and 18%"}, {"measurement": "Population Membrane Permeable-Phenotype (%)", "setting": "[4]", "value": 26, "unit": "%"}, {"measurement": "Population Mitotic Cells (%)", "setting": "[4]", "value": "66% and 71%"}, {"measurement": "Population Normal (%)", "setting": "[4]", "value": "69% and 81%"}, {"measurement": "Population Pyknosed Nuclei (%)", "setting": "[4]", "value": 10, "unit": "%"}, {"measurement": "Population Tubulin-Different-Phenotype (%)", "setting": "[4]", "value": "23% and 30%"}, {"measurement": "Total Cell Count", "setting": "[4]", "value": "166 and 106"}, {"measurement": "Population Apoptotic (%)", "setting": "[5]", "value": "46% and 76%"}, {"measurement": "Population Healthy Nuclei (%)", "setting": "[5]", "value": "88% and 62%"}, {"measurement": "Population Hoechst High Intensity Objects (%)", "setting": "[5]", "value": "0% and 10%"}, {"measurement": "Population Mitochondria Different-Phenotype (%)", "setting": "[5]", "value": "29% and 32%"}, {"measurement": "Population Mitotic Cells (%)", "setting": "[5]", "value": "53% and 24%"}, {"measurement": "Population Normal (%)", "setting": "[5]", "value": "99% and 89%"}, {"measurement": "Population Pyknosed Nuclei (%)", "setting": "[5]", "value": "5% and 15%"}, {"measurement": "Population Tubulin-Different-Phenotype (%)", "setting": "[5]", "value": "30% and 46%"}, {"measurement": "Total Cell Count", "setting": "[5]", "value": 259}, {"measurement": "Population Fragmented Nuclei (%)", "setting": "[6]", "value": "7% and 20%"}, {"measurement": "Population Healthy Nuclei (%)", "setting": "[6]", "value": "90% and 57%"}, {"measurement": "Population Hoechst High Intensity Objects (%)", "setting": "[6]", "value": "9% and 7%"}, {"measurement": "Population Mitochondria Different-Phenotype (%)", "setting": "[6]", "value": "37% and 31%"}, {"measurement": "Population Mitotic Cells (%)", "setting": "[6]", "value": "100% and 34%"}, {"measurement": "Population Normal (%)", "setting": "[6]", "value": "90% and 92%"}, {"measurement": "Population Tubulin-Different-Phenotype (%)", "setting": "[6]", "value": "29% and 36%"}, {"measurement": "Total Cell Count", "setting": "[6]", "value": "129 and 90"}, {"measurement": "Population Apoptotic (%)", "setting": "[7]", "value": "68% and 42%"}, {"measurement": "Population Healthy Nuclei (%)", "setting": "[7]", "value": "51% and 88%"}, {"measurement": "Population Mitochondria Different-Phenotype (%)", "setting": "[7]", "value": "28% and 32%"}, {"measurement": "Population Mitotic Cells (%)", "setting": "[7]", "value": "31% and 57%"}, {"measurement": "Population Normal (%)", "setting": "[7]", "value": "89% and 97%"}, {"measurement": "Population Tubulin-Different-Phenotype (%)", "setting": "[7]", "value": "40% and 26%"}, {"measurement": "Total Cell Count", "setting": "[7]", "value": "139 and 241"}, {"measurement": "Population Apoptotic (%)", "setting": "[8]", "value": "40% and 20%"}, {"measurement": "Population Hoechst High Intensity Objects (%)", "setting": "[8]", "value": "27% and 11%"}, {"measurement": "Population Membrane Permeable-Phenotype (%)", "setting": "[8]", "value": "25% and 17%"}, {"measurement": "Population Mitochondria Different-Phenotype (%)", "setting": "[8]", "value": "37% and 38%"}, {"measurement": "Population Mitotic Cells (%)", "setting": "[8]", "value": "59% and 80%"}, {"measurement": "Population Normal (%)", "setting": "[8]", "value": "72% and 88%"}, {"measurement": "Population Tubulin-Different-Phenotype (%)", "setting": "[8]", "value": "34% and 28%"}, {"measurement": "Total Cell Count", "setting": "[8]", "value": "163 and 126"}]}, {"smiles": "Cc1ccccc1C(c1ccccc1C)N1C2CCC1CC(O)(c1ccccc1)C2", "note": "(configuration not stated)", "values": [{"measurement": "Population Healthy Nuclei (%)", "setting": "[1]", "value": 82, "unit": "%"}, {"measurement": "Population Mitotic Cells (%)", "setting": "[1]", "value": 66, "unit": "%"}, {"measurement": "Population Normal (%)", "setting": "[1]", "value": 89, "unit": "%"}, {"measurement": "Total Cell Count", "setting": "[1]", "value": 131}, {"measurement": "Population Healthy Nuclei (%)", "setting": "[2]", "value": 81, "unit": "%"}, {"measurement": "Population Mitotic Cells (%)", "setting": "[2]", "value": 50, "unit": "%"}, {"measurement": "Population Normal (%)", "setting": "[2]", "value": 90, "unit": "%"}, {"measurement": "Total Cell Count", "setting": "[2]", "value": 80}, {"measurement": "Population Healthy Nuclei (%)", "setting": "[3]", "value": 73, "unit": "%"}, {"measurement": "Population Mitotic Cells (%)", "setting": "[3]", "value": 64, "unit": "%"}, {"measurement": "Population Normal (%)", "setting": "[3]", "value": 96, "unit": "%"}, {"measurement": "Total Cell Count", "setting": "[3]", "value": 158}, {"measurement": "Population Healthy Nuclei (%)", "setting": "[4]", "value": 81, "unit": "%"}, {"measurement": "Population Mitotic Cells (%)", "setting": "[4]", "value": 60, "unit": "%"}, {"measurement": "Population Normal (%)", "setting": "[4]", "value": 86, "unit": "%"}, {"measurement": "Total Cell Count", "setting": "[4]", "value": 71}, {"measurement": "Population Healthy Nuclei (%)", "setting": "[5]", "value": 82, "unit": "%"}, {"measurement": "Population Mitotic Cells (%)", "setting": "[5]", "value": 88, "unit": "%"}, {"measurement": "Population Normal (%)", "setting": "[5]", "value": 97, "unit": "%"}, {"measurement": "Total Cell Count", "setting": "[5]", "value": 149}, {"measurement": "Population Healthy Nuclei (%)", "setting": "[6]", "value": 77, "unit": "%"}, {"measurement": "Population Mitotic Cells (%)", "setting": "[6]", "value": 80, "unit": "%"}, {"measurement": "Population Normal (%)", "setting": "[6]", "value": 95, "unit": "%"}, {"measurement": "Total Cell Count", "setting": "[6]", "value": 89}, {"measurement": "Population Healthy Nuclei (%)", "setting": "[7]", "value": 74, "unit": "%"}, {"measurement": "Population Mitotic Cells (%)", "setting": "[7]", "value": 65, "unit": "%"}, {"measurement": "Total Cell Count", "setting": "[7]", "value": 201}, {"measurement": "Population Healthy Nuclei (%)", "setting": "[8]", "value": 65, "unit": "%"}, {"measurement": "Population Mitotic Cells (%)", "setting": "[8]", "value": 50, "unit": "%"}, {"measurement": "Population Normal (%)", "setting": "[8]", "value": 93, "unit": "%"}, {"measurement": "Total Cell Count", "setting": "[8]", "value": 85}, {"measurement": "Population Healthy Nuclei (%)", "setting": "[9]", "value": 89, "unit": "%"}, {"measurement": "Population Mitotic Cells (%)", "setting": "[9]", "value": 68, "unit": "%"}, {"measurement": "Total Cell Count", "setting": "[9]", "value": 157}, {"measurement": "Population Healthy Nuclei (%)", "setting": "[10]", "value": 88, "unit": "%"}, {"measurement": "Population Mitotic Cells (%)", "setting": "[10]", "value": 87, "unit": "%"}, {"measurement": "Population Normal (%)", "setting": "[10]", "value": 97, "unit": "%"}, {"measurement": "Total Cell Count", "setting": "[10]", "value": 98}, {"measurement": "Population Healthy Nuclei (%)", "setting": "[11]", "value": 71, "unit": "%"}, {"measurement": "Population Mitotic Cells (%)", "setting": "[11]", "value": 43, "unit": "%"}, {"measurement": "Population Normal (%)", "setting": "[11]", "value": 95, "unit": "%"}, {"measurement": "Total Cell Count", "setting": "[11]", "value": 289}, {"measurement": "Population Healthy Nuclei (%)", "setting": "[12]", "value": 68, "unit": "%"}, {"measurement": "Population Mitotic Cells (%)", "setting": "[12]", "value": 40, "unit": "%"}, {"measurement": "Population Normal (%)", "setting": "[12]", "value": 85, "unit": "%"}, {"measurement": "Total Cell Count", "setting": "[12]", "value": 141}]}]}
